Test results from ChEMBL document CHEMBL1131440, “Synthesis and potent antifolate activity and cytotoxicity of B-ring deaza analogues of the nonpolyglutamatable dihydrofolate reductase inhibitor Nalpha-(4-amino-4-deoxypteroyl)-Ndelta-hemiphthaloyl- L-ornithine (PT523)” (J Med Chem, 1998).

Tests used:
786-0 = assay: Compound was evaluated for in vitro activity against 786-0 kidney cell lines (Human tumor cells ); assay type: functional, cell-based
Outline: (§1)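 NCI Developmental Therapeutics Program human tumor cell panel; drug exposure in 96-well plates for the last 48 h of a 72-h incubation, then cells stained for total protein with sulforhodamine B per the standard NCI protocol. Data supplied by NCI.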

A498 = assay: Compound was evaluated for in vitro activity against A498 kidney cell lines (Human tumor cells ); assay type: functional, cell-based; outline: as §1
ACHN = assay: Compound was evaluated for in vitro activity against ACHN kidney cell lines (Human tumor cells ); assay type: functional, cell-based; outline: as §1
A549 = assay: Compound was evaluated for in vitro activity against A549/ATCC lung cancer cell lines (Human tumor cells )
BT-549 = assay: Compound was evaluated for in vitro activity against BT-549 breast cancer cell lines (Human tumor cells ); assay type: functional, cell-based; outline: as §1
CCRF-CEM = assay: Compound was evaluated for in vitro activity against CCRF-CEM leukemia cell lines (Human tumor cells ); assay type: functional, cell-based; outline: as §1
Dihydrofolate reductase = target: T1, Dihydrofolate reductase (Homo sapiens, UniProt P00374); assay: Compound was evaluated for the inhibition of Dihydrofolate reductase at concentration ranged from 0.15-0.50 uM
T1 sequence (P00374 whole entry): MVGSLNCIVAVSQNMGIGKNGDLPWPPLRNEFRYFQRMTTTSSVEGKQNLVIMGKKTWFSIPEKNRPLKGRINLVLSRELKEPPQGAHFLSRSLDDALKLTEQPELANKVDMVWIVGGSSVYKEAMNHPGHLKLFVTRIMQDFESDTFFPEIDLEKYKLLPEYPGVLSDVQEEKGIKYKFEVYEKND

HCT-15 = assay: Compound was evaluated for in vitro activity against HCT-15 Colon cell lines (Human tumor cells ); assay type: functional, cell-based; outline: as §1
HCT-116 = assay: Compound was evaluated for in vitro activity against HCT116 Colon cell lines (Human tumor cells ); assay type: functional, cell-based; outline: as §1
HOP-92 = assay: Compound was evaluated for in vitro activity against HOP-92 lung cancer cell lines (Human tumor cells ); assay type: functional, cell-based; outline: as §1
HCC 2998 = assay: Compound was evaluated for in vitro activity against HCC2998 Colon cell lines (Human tumor cells ); assay type: functional, cell-based; outline: as §1
HL-60 = assay: Compound was evaluated for in vitro activity against HL-60(TB) leukemia cell lines (Human tumor cells ); assay type: functional, cell-based; outline: as §1
Hs-578T = assay: Compound was evaluated for in vitro activity against Hs 578.T breast cancer cell lines (Human tumor cells ); assay type: functional, cell-based; outline: as §1
KM12 = assay: Compound was evaluated for in vitro activity against KM-12 Colon cell lines (Human tumor cells ); assay type: functional, cell-based; outline: as §1
K562 = assay: Compound was evaluated for in vitro activity against K562 leukemia cell lines (Human tumor cells ); assay type: functional, cell-based; outline: as §1
IGROV-1 = assay: Compound was evaluated for in vitro activity against IGROV1 Ovary cell lines (Human tumor cells ); assay type: functional, cell-based; outline: as §1
M14 = assay: Compound was evaluated for in vitro activity against M14 Melanoma cell lines (Human tumor cells ); assay type: functional, cell-based; outline: as §1
LOX IMVI = assay: Compound was evaluated for in vitro activity against LOXIMV1 Melanoma cell lines (Human tumor cells ); assay type: functional, cell-based
Outline: (§2)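 Total protein then stained with sulforhodamine B following the standard NCI protocol. Data supplied by the NCI Developmental Therapeutics Program.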

MDA-MB-435 = assay: Compound was evaluated for in vitro activity against MDA-MB-435 breast cancer cell lines (Human tumor cells ); assay type: functional, cell-based; outline: as §1
NCI-H460 = assay: Compound was evaluated for in vitro activity against NCI-H460 lung cancer cell lines (Human tumor cells ); assay type: functional, cell-based; outline: as §1
NCI-H226 = assay: Compound was evaluated for in vitro activity against NCI-H226 lung cancer cell lines (Human tumor cells ); assay type: functional, cell-based; outline: as §1
OVCAR-3 = assay: Compound was evaluated for in vitro activity against OVCAR-3 Ovary cell lines (Human tumor cells ); assay type: functional, cell-based; outline: as §2
OVCAR-8 = assay: Compound was evaluated for in vitro activity against OVCAR-8 Ovary cell lines (Human tumor cells ); assay type: functional, cell-based; outline: as §1
OVCAR-4 = assay: Compound was evaluated for in vitro activity against OVCAR-4 Ovary cell lines (Human tumor cells ); assay type: functional, cell-based; outline: as §1
OVCAR-5 = assay: Compound was evaluated for in vitro activity against OVCAR-5 Ovary cell lines (Human tumor cells ); assay type: functional, cell-based; outline: as §1
NCI-H23 = assay: Compound was evaluated for in vitro activity against NCI-H23 lung cancer cell lines (Human tumor cells ); assay type: functional, cell-based; outline: as §1
PC-3 = assay: Compound was evaluated for in vitro activity against PC-3 prostate cell lines (Human tumor cells ); assay type: functional, cell-based; outline: as §1
RXF 393 = assay: Compound was evaluated for in vitro activity against RXF-393 kidney cell lines (Human tumor cells ); assay type: functional, cell-based; outline: as §1
RPMI-8226 = assay: Compound was evaluated for in vitro activity against RPMI-8226 leukemia cell lines (Human tumor cells ); assay type: functional, cell-based; outline: as §1
SF-268 = assay: Compound was evaluated for in vitro activity against SF-268 CNS cell lines (Human tumor cells ); assay type: functional, cell-based; outline: as §1
SF-295 = assay: Compound was evaluated for in vitro activity against SF-295 CNS cell lines (Human tumor cells ); assay type: functional, cell-based; outline: as §1
SNB- = assay: Compound was evaluated for in vitro activity against […] CNS cell lines (Human tumor cells ); assay type: functional, cell-based; outline: as §1
SR = assay: Compound was evaluated for in vitro activity against SR leukemia cell lines (Human tumor cells ); assay type: functional, cell-based; outline: as §1
SK-MEL-2 = assay: Compound was evaluated for in vitro activity against SK-MEL-2 Melanoma cell lines (Human tumor cells ); assay type: functional, cell-based; outline: as §1
[1] = Compound was tested for in vitro antitumor activity, using SCC25 human head and neck squamous carcinoma cells; assay type: functional; conditions: SCC-25
Outline: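 Clonogenic assay: SCC25 cells exposed to graded drug concentrations for 72 h at 37 °C, 5% CO2, in DMEM with 10% FBS and hydrocortisone ([…]). Then replated as single cells at drug-dependent densities and grown in drug-free medium 10-14 days. Colonies stained with crystal violet; only colonies of ≥50 cells scored. IC50 is mean ± SD of ≥3 assays on different days.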

SK-MEL-5 = assay: Compound was evaluated for in vitro activity against SK-MEL-5 Melanoma cell lines (Human tumor cells ); assay type: functional, cell-based; outline: as §1
TK-10 = assay: Compound was evaluated for in vitro activity against TK-10 kidney cell lines (Human tumor cells ); assay type: functional, cell-based; outline: as §1
T47D = assay: Compound was evaluated for in vitro activity against T-47D breast cancer cell lines (Human tumor cells ); assay type: functional, cell-based; outline: as §1
UACC-257 = assay: Compound was evaluated for in vitro activity against UACC-257 Melanoma cell lines (Human tumor cells ); assay type: functional, cell-based; outline: as §1
U-251 = assay: Compound was evaluated for in vitro activity against U251 CNS cell lines (Human tumor cells ); assay type: functional, cell-based; outline: as §1
NCI-H522 = assay: Compound was evaluated for in vitro activity against NCI-H522 lung cancer cell lines (Human tumor cells ); assay type: functional, cell-based; outline: as §1
SF-539 = assay: Compound was evaluated for in vitro activity against SF-539 CNS cell lines (Human tumor cells ); assay type: functional, cell-based; outline: as §2
MOLT-4 = assay: Compound was evaluated for in vitro activity against MOLT-4 leukemia cell lines (Human tumor cells ); assay type: functional, cell-based; outline: as §1
UACC-62 = assay: Compound was evaluated for in vitro activity against UACC-62 Melanoma cell lines (Human tumor cells ); assay type: functional, cell-based; outline: as §1

Nc1nc(N)c2nc(CNc3ccc(C(=O)NC(CCCNC(=O)c4ccccc4C(=O)O)C(=O)O)cc3)cnc2n1 (centres undefined)
IC50 (786-0): 0.5 nM | IC50 (A498): > 1000 nM | IC50 (ACHN): 0.81 nM | IC50 (A549): 0.57 nM | IC50 (BT-549): > 1000 nM | IC50 (CCRF-CEM): 1.5 nM | Ki (Dihydrofolate reductase): 0.00035 nM | IC50 (HCT-15): 0.6 nM | IC50 (HCT-116): 0.18 nM | IC50 (HOP-92): 7.5 nM | IC50 (HCC 2998): 1.3 nM | IC50 (HL-60): 0.41 nM | IC50 (Hs-578T): > 100 nM | IC50 (KM12): 2.2 nM | IC50 (K562): 0.3 nM | IC50 (IGROV-1): > 100 nM | IC50 (M14): > 100 nM | IC50 (LOX IMVI): 0.23 nM | IC50 (MDA-MB-435): 3.1 nM | IC50 (NCI-H460): 0.43 nM | IC50 (NCI-H226): > 100 nM | IC50 (OVCAR-3): 46 nM | IC50 (OVCAR-8): 0.53 nM | IC50 (OVCAR-4): > 100 nM | IC50 (OVCAR-5): 1 nM | IC50 (NCI-H23): 2.6 nM | IC50 (PC-3): > 100 nM | IC50 (RXF 393): 8.6 nM | IC50 (RPMI-8226): > 100 nM | IC50 (SF-268): 0.73 nM | IC50 (SF-295): 0.51 nM | IC50 (SNB-): > 100 nM | IC50 (SR): 0.42 nM | IC50 (SK-MEL-2): > 100 nM | IC50 [1]: 1.8 nM | IC50 (SK-MEL-5): 4.7 nM | IC50 (TK-10): 9.6 nM | IC50 (T47D): > 1000 nM | IC50 (UACC-257): 25 nM | IC50 (U-251): 5.2 nM | IC50 (NCI-H522): 6.5 nM | IC50 (SF-539): 2.3 nM | IC50 (MOLT-4): 5.2 nM | IC50 (UACC-62): 0.56 nM

Nc1nc(N)c2nc(CNc3ccc(C(=O)NC(CCCNC(=O)c4ccccc4C(=O)O)C(=O)O)cc3)ccc2n1 (centres undefined)
Ki (Dihydrofolate reductase): 0.00019 nM | IC50 [1]: 1.2 nM

Cc1c(CNc2ccc(C(=O)NC(CCCNC(=O)c3ccccc3C(=O)O)C(=O)O)cc2)ccc2nc(N)nc(N)c12 (centres undefined)
Ki (Dihydrofolate reductase): 0.0001 nM | IC50 [1]: 0.44 nM

Nc1nc(N)c2cc(CNc3ccc(C(=O)NC(CCCNC(=O)c4ccccc4C(=O)O)C(=O)O)cc3)ccc2n1 (centres undefined)
IC50 [1]: 0.61 nM
